Measured values as given in paper PMC3157688 (The FASEB Journal, 2011).

What was measured:
[1] = test system: APP[V717I]-transgenic mice; experiment: Open field activity and enriched open field; assay type: in vivo, mouse; conditions: 6-mo-old mice after 3 mo of daily intranasal treatment; data not shown
[2] = test system: brain mRNA levels of APP[V717I] transgenic mice; experiment: Quantitative real-time RT-PCR of brain mRNA levels; assay type: in vivo, mouse; conditions: 6-mo-old mice, 3 mo intranasal treatment; n=7/group
[3] = test system: healthy human male subjects; conditions: cited from earlier work
[4] = test system: human APP processing in the brain of APP[V717I]-transgenic mice; experiment: Immunoblot of sAPPα and full-length APP in brain homogenates, first study; assay type: in vivo, mouse; conditions: 10 μg daily intranasal, administration solution 1, 3 mo; 4-mo-old male mice
How it was run: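 Male APP[V717I] mice (FVB/N background), 1 mo old, received the test compound intranasally at 10 μg/d (1 μg/μl, 5 μl/nostril), 5 d/wk for 3 mo. Vehicle: NaCl/citric acid/disodium phosphate/benzalkonium chloride water solution. Controls (n=8) received carrier alone. Hemispheres homogenized in ice-cold 20 mM Tris-HCl pH 8.5 plus protease inhibitors, then centrifuged at 100,000 g for 1 h at 4°C. sAPPα probed with 6E10 and a 35S-labeled or peroxidase-coupled secondary.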

## pituitary adenylate cyclase-activating polypeptide [PACAP38]
[1]
  activity and exploration-related parameters, difference between the tested groups: no differences
[2]
  ADAM10 gene expression in brain (in words): not caused by increased ADAM10 and ADAM17 gene expression
  ADAM17 gene expression in brain (in words): not caused by increased ADAM10 and ADAM17 gene expression
[3]
  tolerability of inhaled peptide: well tolerated without systemic side-effects
[4]
  expression level of full-length APP in the brain: no influence
